According to ChEMBL document CHEMBL1138270, “Antimycobacterial activities of novel 1-(cyclopropyl/tert-butyl/4-fluorophenyl)-1,4-dihydro- 6-nitro-4-oxo-7-(substituted secondary amino)-1,8-naphthyridine-3-carboxylic acid” (J Med Chem, 2007):
pIC50: −log10 of the molar value. Converted amounts (≈) assume the structure as drawn.

Key:
[1] = system: Vero; assay: Cytotoxicity against Vero cells after 72 hrs by MTT assay; format: cell-based; details: Chlorocebus sabaeus
Method in brief: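 Vero cells were exposed to serially diluted compound up to 62.5 µg/mL for 72 h. Viability was read by cellular conversion of MTT to formazan (CellTiter 96 non-radioactive proliferation assay), and IC50 was derived.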

[2] = system: Mycobacterium tuberculosis; assay: Antimycobacterial activity against Mycobacterium tuberculosis H37Rv by agar dilution method; format: functional
Method in brief: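 MIC was determined by agar dilution, in duplicate.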

[3] = system: Mycolicibacterium smegmatis; assay: Antimicrobial activity against Mycobacterium smegmatis by agar dilution method; format: functional
Method in brief: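 Agar dilution against M. smegmatis ATCC 14468; MIC determined in duplicate.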

[4] = Inhibition of Mycobacterium smegmatis DNA gyrase supercoiling activity; set-up: species or system Mycolicibacterium smegmatis
Method in brief: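 Gyrase purified from M. smegmatis was preincubated with compound in DMSO (5% DMSO in reaction). 400 ng relaxed pUC18 was added in 35 mM Tris-HCl pH 7.5, 5 mM MgCl2, 25 mM K-glutamate, 2 mM spermidine, 2 mM ATP, BSA, tRNA and 5% glycerol, 1 h at 37 °C. Samples were heat-inactivated, run on 1% agarose in TAE, and ethidium-stained; IC50 was derived.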

Compound: CC(C)(C)n1cc(C(=O)O)c(=O)c2cc([N+](=O)[O-])c(N3CCN(C(c4ccccc4)c4ccc(Cl)cc4)CC3)nc21 (configuration not stated)
- pIC50 [1]: < 3.96
- MIC [2]: 1.35 µM (≈ 0.778 µg/mL)
- MIC [3]: 174 µM (≈ 100 µg/mL)

Compound: CC(C)(C)NC(=O)C1c2ccccc2CCN1c1nc2c(cc1[N+](=O)[O-])c(=O)c(C(=O)O)cn2C1CC1 (configuration not stated)
- pIC50 [1]: 3.91
- MIC [2]: 3.09 µM (≈ 1.56 µg/mL)
- MIC [3]: 24.7 µM (≈ 12.5 µg/mL)

Compound: CN1CCN(c2nc3c(cc2[N+](=O)[O-])c(=O)c(C(=O)O)cn3C2CC2)CC1c1ccccc1 (configuration not stated)
- pIC50 [1]: 3.86
- MIC [2]: 6.96 µM (≈ 3.13 µg/mL)
- MIC [3]: 27.8 µM (≈ 12.5 µg/mL)

Compound: CN1CCN(c2nc3c(cc2[N+](=O)[O-])c(=O)c(C(=O)O)cn3C(C)(C)C)CC1c1ccccc1 (configuration not stated)
- pIC50 [1]: < 3.87
- MIC [2]: 0.84 µM (≈ 0.391 µg/mL)
- MIC [3]: 13.4 µM (≈ 6.25 µg/mL)

Compound: CC(C)(C)n1cc(C(=O)O)c(=O)c2cc([N+](=O)[O-])c(N3CCN(C(=O)c4ccco4)CC3)nc21
- pIC50 [1]: 3.88
- MIC [2]: 3.32 µM (≈ 1.56 µg/mL)
- MIC [3]: 6.67 µM (≈ 3.13 µg/mL)

Compound: O=C(O)c1cn(C2CC2)c2nc(N3CCN(C(c4ccccc4)c4ccc(Cl)cc4)CC3)c([N+](=O)[O-])cc2c1=O (configuration not stated)
- pIC50 [1]: 3.95
- MIC [2]: 5.59 µM (≈ 3.13 µg/mL)
- MIC [3]: 22.3 µM (≈ 12.5 µg/mL)

Compound: O=C(O)c1cn(C2CC2)c2nc(N3CCN(C(=O)C4COc5ccccc5O4)CC3)c([N+](=O)[O-])cc2c1=O (configuration not stated)
- pIC50 [1]: 4.22
- MIC [2]: 12 µM (≈ 6.25 µg/mL)
- MIC [3]: 6 µM (≈ 3.13 µg/mL)

Compound: O=C(O)c1cn2c(n1)CN(c1nc3c(cc1[N+](=O)[O-])c(=O)c(C(=O)O)cn3C1CC1)CC2
- pIC50 [1]: 3.85
- MIC [2]: 3.54 µM (≈ 1.56 µg/mL)
- MIC [3]: 28.4 µM (≈ 12.5 µg/mL)

Compound: CC1CN(c2nc3c(cc2[N+](=O)[O-])c(=O)c(C(=O)O)cn3C2CC2)CC(C)O1 (configuration not stated)
- pIC50 [1]: < 3.79
- MIC [2]: 4.02 µM (≈ 1.56 µg/mL)
- MIC [3]: 32.2 µM (≈ 12.5 µg/mL)

Compound: O=C(O)c1cn(-c2ccc(F)cc2)c2nc(N3CCC(N4CCCCC4)CC3)c([N+](=O)[O-])cc2c1=O
- pIC50 [1]: < 3.90
- MIC [2]: 3.15 µM (≈ 1.56 µg/mL)
- MIC [3]: 25.2 µM (≈ 12.5 µg/mL)

Compound: O=C(O)c1cn(C2CC2)c2nc(N3CCC(N4CCCCC4)CC3)c([N+](=O)[O-])cc2c1=O
- pIC50 [1]: < 3.85
- MIC [2]: 7.09 µM (≈ 3.13 µg/mL)
- MIC [3]: 28.3 µM (≈ 12.5 µg/mL)

Compound: CCN(CC)C(=O)C1CCCN(c2nc3c(cc2[N+](=O)[O-])c(=O)c(C(=O)O)cn3C2CC2)C1 (configuration not stated)
- pIC50 [1]: < 3.86
- MIC [2]: 3.41 µM (≈ 1.56 µg/mL)
- MIC [3]: 109 µM (≈ 50 µg/mL)

Compound: CC(C)(C)n1cc(C(=O)O)c(=O)c2cc([N+](=O)[O-])c(N3CCC(N4CCCCC4)CC3)nc21
- pIC50 [1]: < 3.86
- MIC [2]: 1.7 µM (≈ 0.778 µg/mL)
- MIC [3]: 6.84 µM (≈ 3.13 µg/mL)

Compound: O=C(O)c1cn(C2CC2)c2nc(N3CCC(n4c(=O)[nH]c5cc(Cl)ccc54)CC3)c([N+](=O)[O-])cc2c1=O
- pIC50 [1]: 4.26
- MIC [2]: 2.97 µM (≈ 1.56 µg/mL)
- MIC [3]: 23.8 µM (≈ 12.5 µg/mL)

Compound: CC(C)(C)n1cc(C(=O)O)c(=O)c2cc([N+](=O)[O-])c(N3CCN(C(=O)C4COc5ccccc5O4)CC3)nc21 (configuration not stated)
- pIC50 [1]: 3.93
- MIC [2]: 1.45 µM (≈ 0.779 µg/mL)
- MIC [3]: 5.82 µM (≈ 3.13 µg/mL)

Compound: O=C(O)c1cn(C2CC2)c2nc(N3CCN(C(=O)c4ccco4)CC3)c([N+](=O)[O-])cc2c1=O
- pIC50 [1]: 4.16
- MIC [2]: 6.9 µM (≈ 3.13 µg/mL)
- MIC [3]: 27.6 µM (≈ 12.5 µg/mL)

Compound: O=C(O)c1cn(C2CC2)c2nc(N3CCN(Cc4ccc5c(c4)OCO5)CC3)c([N+](=O)[O-])cc2c1=O
- pIC50 [1]: 3.90
- MIC [2]: 3.16 µM (≈ 1.56 µg/mL)
- MIC [3]: 25.3 µM (≈ 12.5 µg/mL)

Compound: CN1CCN(c2nc3c(cc2[N+](=O)[O-])c(=O)c(C(=O)O)cn3-c2ccc(F)cc2)CC1c1ccccc1 (configuration not stated)
- pIC50 [1]: 3.91
- MIC [2]: 0.77 µM (≈ 0.388 µg/mL)
- MIC [3]: 3.09 µM (≈ 1.56 µg/mL)
- pIC50 [4]: 4.00

Compound: O=C(O)c1cn(-c2ccc(F)cc2)c2nc(N3CCC(O)(c4ccc(Cl)cc4)CC3)c([N+](=O)[O-])cc2c1=O
- pIC50 [1]: 4.22
- MIC [2]: 2.89 µM (≈ 1.56 µg/mL)
- MIC [3]: 11.6 µM (≈ 6.25 µg/mL)

Compound: CCN(CC)C(=O)C1CCCN(c2nc3c(cc2[N+](=O)[O-])c(=O)c(C(=O)O)cn3C(C)(C)C)C1 (configuration not stated)
- pIC50 [1]: < 3.88
- MIC [2]: 3.29 µM (≈ 1.56 µg/mL)
- MIC [3]: 106 µM (≈ 50 µg/mL)

Compound: O=C(O)c1cn(-c2ccc(F)cc2)c2nc(N3CCN(C(c4ccccc4)c4ccc(Cl)cc4)CC3)c([N+](=O)[O-])cc2c1=O (configuration not stated)
- pIC50 [1]: 3.99
- MIC [2]: 1.27 µM (≈ 0.78 µg/mL)
- MIC [3]: 5.09 µM (≈ 3.13 µg/mL)

Compound: CC(C)(C)n1cc(C(=O)O)c(=O)c2cc([N+](=O)[O-])c(N3CCN(Cc4ccc5c(c4)OCO5)CC3)nc21
- pIC50 [1]: < 3.91
- MIC [2]: 1.53 µM (≈ 0.78 µg/mL)
- MIC [3]: 6.14 µM (≈ 3.13 µg/mL)
